Reference: ChEMBL document CHEMBL1151470, “Pharmacokinetic interaction between fosamprenavir-ritonavir and rifabutin in healthy subjects” (Antimicrob Agents Chemother, 2008)

Legend:
[1] = test system: Homo sapiens; experiment: Toxicity in human assessed as general disorder at 150 mg, […] with 700 mg fosamprenavir and 100 mg ritonavir po BID; format: organism-based; details: in vivo
[2] = test system: Homo sapiens; experiment: Toxicity in human assessed as increase in neutrophile count at 300 mg, po QD; format: organism-based; details: in vivo
[3] = test system: Homo sapiens; experiment: Toxicity in human assessed as skin and subcutaneous tissue disorder at 300 mg, po QD; format: organism-based; details: in vivo
[4] = test system: Homo sapiens; experiment: Toxicity in human assessed as fatigue at 300 mg, po QD; format: organism-based; details: in vivo
[5] = AUC (0 to 48 hrs) in human at 300 mg, po QD; format: ADME, organism-based; parameters: time < 48 hr, dose 300 mg, route oral; details: plasma
Method in brief: (§1)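 Volunteers took RFB 300 mg QD alone to steady state. Serial EDTA plasma was sampled on the last treatment day at predose and 0.5–24 h, then stored at –20°C. AUC0-24 came from noncompartmental analysis (linear up/log-linear down trapezoidal) using actual times, and was doubled to estimate AUC0-48.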

[6] = Cmax in human at 300 mg, po QD; details: in vivo
[7] = AUC (0 to 48 hrs) in human at 150 mg, […] coadministered with 700 mg fosamprenavir and 100 mg ritonavir po BID; format: ADME, organism-based; parameters: time < 48 hr, dose 150 mg, route oral; details: plasma
Method in brief: (§2)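 Healthy volunteers received RFB 150 mg every other day with FPV-RTV 700/100 mg BID to steady state. Serial EDTA plasma was sampled on the last treatment day at predose and 0.5–24, 36 and 48 h, then stored at –20°C. AUC0-48 came from noncompartmental analysis (linear up/log-linear down trapezoidal) using actual elapsed sampling times.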

[8] = test system: Homo sapiens; experiment: AUC (0 to 48 hrs) in human assessed as dAc-RFB level at 300 mg, po QD; format: ADME, organism-based, Plasma; parameters: dose 300 mg, time < 48 hr, route oral; details: in vivo; method in brief: as §1
[9] = test system: Homo sapiens; experiment: AUC (0 to 48 hrs) in human assessed as dAc-RFB level at 150 mg, […] coadministered with 700 mg fosamprenavir and 100 mg ritonavir po BID; format: ADME, organism-based, Plasma; parameters: dose 150 mg, time < 48 hr, route oral; details: in vivo; method in brief: as §2
[10] = test system: Homo sapiens; experiment: Toxicity in human assessed as nervous system disorder at 300 mg, po QD; format: organism-based; details: in vivo
[11] = test system: Homo sapiens; experiment: Toxicity in human assessed as nervous system disorder at 150 mg, […] with 700 mg fosamprenavir and 100 mg ritonavir po BID; format: organism-based; details: in vivo
[12] = test system: Homo sapiens; experiment: Toxicity in human assessed as headache at 300 mg, po QD; format: organism-based; details: in vivo
[13] = test system: Homo sapiens; experiment: Toxicity in human assessed as headache at 150 mg, […] with 700 mg fosamprenavir and 100 mg ritonavir po BID; format: organism-based; details: in vivo
[14] = test system: Homo sapiens; experiment: Toxicity in human assessed as renal and urinary disorder at 300 mg, po QD; format: organism-based, Urine; details: in vivo
[15] = test system: Homo sapiens; experiment: Toxicity in human assessed as renal and urinary disorder at 150 mg, […] with 700 mg fosamprenavir and 100 mg ritonavir po BID; format: organism-based, Urine; details: in vivo
[16] = test system: Homo sapiens; experiment: Toxicity in human assessed as chromaturia at 300 mg, po QD; format: organism-based; details: in vivo
[17] = test system: Homo sapiens; experiment: Toxicity in human assessed as pollakiurea at 300 mg, po QD; format: organism-based; details: in vivo
[18] = test system: Homo sapiens; experiment: Toxicity in human assessed as gastrointestinal disorder at 300 mg, po QD; format: organism-based; details: in vivo
[19] = test system: Homo sapiens; experiment: Toxicity in human assessed as diarrhea at 300 mg, po QD; format: organism-based; details: in vivo
[20] = test system: Homo sapiens; experiment: Toxicity in human assessed as nausea at 300 mg, po QD; format: organism-based; details: in vivo
[21] = clinical; details: human, in vivo, po
[22] = test system: Homo sapiens; experiment: Toxicity in human assessed as nausea at 150 mg, po QOD coadministered with 700 mg fosamprenavir and 100 mg ritonavir po BID; details: in vivo
[23] = test system: Homo sapiens; experiment: Toxicity in human assessed as myalgia at 150 mg, po QOD coadministered with 700 mg fosamprenavir and 100 mg ritonavir po BID; details: in vivo
[24] = test system: Homo sapiens; experiment: Toxicity in human assessed as chromaturia at 150 mg, po QOD coadministered with 700 mg fosamprenavir and 100 mg ritonavir po BID; details: in vivo
[25] = test system: Homo sapiens; experiment: Toxicity in human assessed as pollakiurea at 150 mg, po QOD coadministered with 700 mg fosamprenavir and 100 mg ritonavir po BID; details: in vivo
[26] = test system: Homo sapiens; experiment: Toxicity in human assessed as diarrhea disorder at 150 mg, po QOD coadministered with 700 mg fosamprenavir and 100 mg ritonavir po BID; details: in vivo
[27] = test system: Homo sapiens; experiment: Toxicity in human assessed as gastrointestinal disorder at 150 mg, po QOD coadministered with 700 mg fosamprenavir and 100 mg ritonavir po BID; details: in vivo

CO[C@H]1/C=C/O[C@@]2(C)Oc3c(C)c(O)c4c(c3C2=O)C2=NC3(CCN(CC(C)C)CC3)NC2=C(NC(=O)/C(C)=C\C=C\[C@H](C)[C@H](O)[C@@H](C)[C@@H](O)[C@@H](C)[C@H](OC(C)=O)[C@@H]1C)C4=O [RIFABUTIN]
Activity [1]: 7%
Activity [2]: 0%
Activity [3]: 0%
Activity [4]: 0%
AUC at 48 h [5]: 6110 ng·h/mL
Cmax [6]: 313 ng/mL
AUC at 48 h [7]: 5810 ng·h/mL
AUC [8]: 411 ng·h/mL
AUC [9]: 4600 ng·h/mL
Activity [10]: 35%
Activity [11]: 55%
Activity [12]: 35%
Activity [13]: 45%
Activity [14]: 59%
Activity [15]: 50%
Activity [16]: 0%
Activity [17]: 6%
Activity [18]: 2%
Activity [19]: 0%
Activity [20]: 6%
Cmax [21]: 268 ng/mL
Activity [22]: 9%
Activity [23]: 4%
Activity [24]: 4%
Activity [25]: 12%
Activity [26]: 4%
Activity [27]: 7%
